Experimental data taken from ChEMBL document CHEMBL4152227, “Targeting mitochondria: Esters of rhodamine B with triterpenoids are mitocanic triggers of apoptosis” (Eur J Med Chem, 2018).
Activity calls are given as the source filed them.

Assays:
[1] = test system: SW-1736; experiment: Cytotoxicity against human SW1736 cells after 96 hrs by SRB assay; format: functional, cell-based; conditions: SW-1736, 96 h
Summary of the method: (§1)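 Sulforhodamine B colorimetric assay after 96 h of treatment. EC50 values in µM are averaged from three independent experiments, each run in triplicate, with a 95% confidence interval. The assay cut-off is 30 µM.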

[2] = test system: MCF7; experiment: Cytotoxicity against human MCF7 cells after 96 hrs by SRB assay; format: functional, cell-based; conditions: MCF7, 96 h; summary of the method: as §1
[3] = test system: NIH3T3; experiment: Cytotoxicity against mouse NIH/3T3 cells after 96 hrs by SRB assay; format: cell-based; conditions: NIH3T3, 96 h; summary of the method: as §1
[4] = test system: FaDu; experiment: Cytotoxicity against human FADU cells after 96 hrs by SRB assay; format: functional, cell-based; summary of the method: as §1
[5] = test system: A2780; experiment: Cytotoxicity against human A2780 cells after 96 hrs by SRB assay; format: functional, cell-based; conditions: A2780, 96 h; summary of the method: as §1
[6] = test system: HT-29; experiment: Cytotoxicity against human HT-29 cells after 96 hrs by SRB assay; format: functional, cell-based; conditions: HT-29, 96 h; summary of the method: as §1
[7] = Drug uptake in mitochondria of human A2780 cells at 200 nM after 24 hrs by rhodamine 123 staining based fluorescence microscopy; format: ADME; conditions: a2780, 24 h, 0.2 µM
Summary of the method: (§2)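 A2780 ovarian carcinoma cells were incubated 24 h with 200 nM compound, then double-stained with rhodamine 123 (mitochondria, green) and Hoechst 33342 (nuclei). Fluorescence microscopy localized the compound's own red fluorescence by overlay with the rhodamine 123 and Hoechst channels. Bright-field images were also taken.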

[8] = test system: A2780; experiment: Induction of apoptosis in human A2780 cells assessed as crescent-shaped nuclei at 200 nM after 24 hrs by Hoechst 33342 staining based fluorescence microscopy; format: functional, cell-based
[9] = test system: A2780; experiment: Induction of apoptosis in human A2780 cells assessed as incipient membrane blebbing at 200 nM after 24 hrs; format: functional, cell-based
[10] = Drug uptake in nucleus of human A2780 cells at 200 nM after 24 hrs by rhodamine 123 staining based fluorescence microscopy; format: ADME, subcellular; conditions: a2780, 24 h, 0.2 µM; summary of the method: as §2

Drug uptake [7] | Drug uptake [10] | SMILES | EC50 [1] | EC50 [2] | EC50 [3] | EC50 [4] | EC50 [5] | EC50 [6] | Activity [8] | Activity [9]
– | – | CCN(CC)c1ccc2c(-c3ccccc3C(=O)O[C@H]3CC[C@]4(C)[C@H]5CC=C6[C@@H]7CC(C)(C)CC[C@]7(C(=O)OC)CC[C@@]6(C)[C@]5(C)CC[C@H]4C3(C)C)c3ccc(=[N+](CC)CC)cc-3oc2c1 | 1760 nM | 2310 nM | 2630 nM | 1990 nM | 1140 nM | 2750 nM | – | –
– | – | CCN(CC)c1ccc2c(-c3ccccc3C(=O)O[C@H]3CC[C@]4(C)[C@H]5CC=C6[C@@H]7[C@@H](C)[C@H](C)CC[C@]7(C(=O)NCc7ccccc7)CC[C@@]6(C)[C@]5(C)CC[C@H]4C3(C)C)c3ccc(=[N+](CC)CC)cc-3oc2c1 | 240 nM | 300 nM | 370 nM | 440 nM | 340 nM | 450 nM | – | –
– | – | CCN(CC)c1ccc2c(-c3ccccc3C(=O)O[C@H]3CC[C@]4(C)[C@H]5C(=O)C=C6[C@@H]7C[C@@](C)(C(=O)OCc8ccccc8)CC[C@]7(C)CC[C@@]6(C)[C@]5(C)CC[C@H]4C3(C)C)c3ccc(=[N+](CC)CC)cc-3oc2c1 | 1130 nM | 1470 nM | 1280 nM | 1540 nM | 900 nM | 1420 nM | – | –
– | – | CCN(CC)c1ccc2c(-c3ccccc3C(=O)O[C@H]3CC[C@]4(C)[C@H]5CC=C6[C@@H]7CC(C)(C)CC[C@]7(C(=O)NCc7ccccc7)CC[C@@]6(C)[C@]5(C)CC[C@H]4C3(C)C)c3ccc(=[N+](CC)CC)cc-3oc2c1 | 270 nM | 360 nM | 400 nM | 500 nM | 320 nM | 460 nM | – | –
– | – | CCN(CC)c1ccc2c(-c3ccccc3C(=O)O[C@H]3CC[C@]4(C)[C@H]5C(=O)C=C6[C@@H]7C[C@@](C)(C(=O)OC)CC[C@]7(C)CC[C@@]6(C)[C@]5(C)CC[C@H]4C3(C)C)c3ccc(=[N+](CC)CC)cc-3oc2c1 | 150 nM | 180 nM | 200 nM | 190 nM | 80 nM | 150 nM | – | –
– | – | C=C(C)[C@@H]1CC[C@]2(C(=O)OCc3ccccc3)CC[C@]3(C)[C@H](CC[C@@H]4[C@@]5(C)CC[C@H](OC(=O)c6ccccc6-c6c7ccc(=[N+](CC)CC)cc-7oc7cc(N(CC)CC)ccc67)C(C)(C)[C@@H]5CC[C@]43C)[C@H]12 | 6430 nM | 5050 nM | 8040 nM | 7590 nM | 3360 nM | 5330 nM | – | –
– | – | C=C(C)[C@@H]1CC[C@]2(C(=O)NCc3ccccc3)CC[C@]3(C)[C@H](CC[C@@H]4[C@@]5(C)CC[C@H](OC(=O)c6ccccc6-c6c7ccc(=[N+](CC)CC)cc-7oc7cc(N(CC)CC)ccc67)C(C)(C)[C@@H]5CC[C@]43C)[C@H]12 | 450 nM | 470 nM | 540 nM | 540 nM | 310 nM | 530 nM | – | –
– | – | CCN(CC)c1ccc2c(-c3ccccc3C(=O)O[C@H]3CC[C@]4(C)[C@H]5CC=C6[C@@H]7CC(C)(C)CC[C@]7(C(=O)OCc7ccccc7)CC[C@@]6(C)[C@]5(C)CC[C@H]4C3(C)C)c3ccc(=[N+](CC)CC)cc-3oc2c1 | 9050 nM | 9400 nM | 11200 nM | 9120 nM | 3350 nM | 8900 nM | – | –
Active | Not Active | CCN(CC)c1ccc2c(-c3ccccc3C(=O)O[C@H]3CC[C@]4(C)[C@H]5C(=O)C=C6[C@@H]7C[C@@](C)(C(=O)NCc8ccccc8)CC[C@]7(C)CC[C@@]6(C)[C@]5(C)CC[C@H]4C3(C)C)c3ccc(=[N+](CC)CC)cc-3oc2c1.[Cl-] | 40 nM | 40 nM | 80 nM | 60 nM | 20 nM | 60 nM | Active | Active
– | – | CCN(CC)c1ccc2c(-c3ccccc3C(=O)O[C@H]3CC[C@]4(C)[C@H]5CC=C6[C@@H]7[C@@H](C)[C@H](C)CC[C@]7(C(=O)OCc7ccccc7)CC[C@@]6(C)[C@]5(C)CC[C@H]4C3(C)C)c3ccc(=[N+](CC)CC)cc-3oc2c1 | 12700 nM | 13800 nM | 15400 nM | 15800 nM | 10100 nM | 11400 nM | – | –
– | – | CCN(CC)c1ccc2c(-c3ccccc3C(=O)O[C@H]3CC[C@]4(C)[C@H]5CC=C6[C@@H]7[C@@H](C)[C@H](C)CC[C@]7(C(=O)OC)CC[C@@]6(C)[C@]5(C)CC[C@H]4C3(C)C)c3ccc(=[N+](CC)CC)cc-3oc2c1 | 1720 nM | 1830 nM | 1840 nM | 1960 nM | 1750 nM | 1850 nM | – | –
– | – | C=C(C)[C@@H]1CC[C@]2(C(=O)OC)CC[C@]3(C)[C@H](CC[C@@H]4[C@@]5(C)CC[C@H](OC(=O)c6ccccc6-c6c7ccc(=[N+](CC)CC)cc-7oc7cc(N(CC)CC)ccc67)C(C)(C)[C@@H]5CC[C@]43C)[C@H]12 | 740 nM | 810 nM | 1770 nM | 1290 nM | 420 nM | 610 nM | – | –
